# From ChEMBL document CHEMBL3865824, “New (E)-1-alkyl-1H-benzo[d]imidazol-2-yl)methylene)indolin-2-ones: Synthesis, in vitro cytotoxicity evaluation and apoptosis inducing studies” (Eur J Med Chem, 2016)
# Calls of active or inactive are those of the source. The rule behind the calls is not given here.
# How the values were obtained:
# MDA-MB-231 [1] = assay: Inhibition of F-actin polymerization in human MDA-MB-231 cells assessed as decrease in protein extension at 1 to 4 uM after 12 hrs by rhodamine-phalloidin/hoechst […]-dual staining based confocal microscopic analysis; assay type: cell-based
# Summary of the method: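 MDA-MB-231 cells (1×10^6/well) were grown on coverslips for 24 h, then exposed 12 h to 1, 2 and 4 μM. After a PBS wash and fixation in 4% paraformaldehyde, F-actin was stained with rhodamine-phalloidin and nuclei with Hoechst […]. Slides were mounted in anti-fade reagent and imaged by confocal microscopy (20× objective).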
# MDA-MB-231 [2] = assay: Induction of apoptosis in human MDA-MB-231 cells assessed as cell shrinkage at 1 to 4 uM after 24 hrs by phase contrast microscopic analysis; assay type: functional, cell-based
# Summary of the method: (§1)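 MDA-MB-231 treated at 1, 2 or 4 µM for 24 h. Morphology examined and photographed by phase contrast microscopy against untreated control cells.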
# MDA-MB-231 [3] = assay: Induction of apoptosis in human MDA-MB-231 cells assessed as necrotic cells at 4 uM after 24 hrs by Annexin V-FITC/propidium iodide-staining based FACS analysis (reference value: 2.8 %); assay type: functional
# MDA-MB-231 [4] = assay: Induction of apoptosis in human MDA-MB-231 cells assessed as cell wall deformation at 1 to 4 uM after 24 hrs by phase contrast microscopic analysis; assay type: functional, cell-based; summary of the method: as §1
# MDA-MB-231 [5] = assay: Induction of apoptosis in human MDA-MB-231 cells assessed as late apoptotic cells at 4 uM after 24 hrs by Annexin V-FITC/propidium iodide-staining based FACS analysis (reference value: 3.6 %); assay type: functional
# [6] = Selectivity ratio of IC50 for human MCF10A cells to IC50 for human DU145 cells; assay type: ADME, cell-based, MCF-10A; conditions: MCF10A cells versus DU145 cells, read-out: Ratio IC50
# [7] = Cell cycle arrest in human MDA-MB-231 cells assessed as accumulation at S phase at 4 uM after 24 hrs by propidium iodide staining based FACS analysis (reference value: 24.6 %); assay type: functional
# Summary of the method: (§2)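 MDA-MB-231 at 1×10^6 cells/well treated with 1, 2 or 4 µM for 24 h, with a DMSO control. Cells harvested by trypsin, washed with PBS and fixed in 70% ethanol for 30 min at 4 °C. Stained 15 min at room temperature in the dark with PI buffer containing Triton X and DNase-free RNase A. Analysed by flow cytometry; G0/G1, S and G2/M fractions quantified.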
# [8] = Cytotoxicity against HGC cells assessed as reduction in cell viability after 48 hrs by MTT assay; assay type: functional, cell-based; conditions: Homo sapiens
# Summary of the method: (§3)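 Cells grown in DMEM or MEM with 10% FBS at 37 °C, 5% CO2. Seeded at 1×10^4 cells/well, incubated 48 h, then exposed to compound for 48 h with vehicle control. MTT (5 mg/mL stock) added for 4 h; formazan dissolved in DMSO, absorbance read at 570 nm. Preliminary screen at 50 µM. Compounds giving >50% inhibition were tested for dose-response curves; IC50 derived by linear regression of % inhibition versus concentration. Mean of three independent experiments in triplicate.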
# [9] = Cell cycle arrest in human MDA-MB-231 cells assessed as after 24 hrs by propidium iodide staining based FACS analysis
# [10] = Cytotoxicity against human BT549 cells assessed as growth inhibition at 50 uM after 48 hrs by MTT assay relative to control; assay type: functional; conditions: BT-549, 48 h, read-out: GI; summary of the method: as §3
# MDA-MB-231 [11] = assay: Induction of apoptosis in human MDA-MB-231 cells assessed as early apoptotic cells at 2 uM after 24 hrs by Annexin V-FITC/propidium iodide-staining based FACS analysis (reference value: 4.1 %); assay type: functional
# [12] = Cell cycle arrest in human MDA-MB-231 cells assessed as accumulation at G0/G1 phase at 4 uM after 24 hrs by propidium iodide staining based FACS analysis (reference value: 50.4 %); assay type: functional; summary of the method: as §2
# MDA-MB-231 [13] = assay: Induction of apoptosis in human MDA-MB-231 cells assessed as loss of mitochondrial membrane potential at 1 uM after 24 hrs by rhodamine-123 -based spectrofluorometric analysis relative to control; assay type: functional
# Summary of the method: (§4)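 MDA-MB-231 cells were plated at 5×10^5 cells/mL in 6-well plates, left to adhere overnight, then treated 24 h at 1, 2 and 4 μM. Cells were trypsinized, washed in PBS and loaded with rhodamine-123 (10 μg/mL) in PBS for 30 min at room temperature. After two PBS washes, fluorescence was read by spectrofluorometer (ex 480/em 530 nm). Loss is expressed against control; three independent experiments in triplicate.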
# [14] = Cytotoxicity against human DU145 cells assessed as reduction in cell viability after 48 hrs by MTT assay; assay type: functional, cell-based; conditions: DU-145, 48 h; summary of the method: as §3
# MDA-MB-231 [15] = assay: Induction of apoptosis in human MDA-MB-231 cells assessed as necrotic cells at 1 uM after 24 hrs by Annexin V-FITC/propidium iodide-staining based FACS analysis (reference value: 2.8 %); assay type: functional
# [16] = Cell cycle arrest in human MDA-MB-231 cells assessed as accumulation at G0/G1 phase at 2 uM after 24 hrs by propidium iodide staining based FACS analysis (reference value: 50.4 %); assay type: functional; summary of the method: as §2
# MDA-MB-231 [17] = assay: Induction of apoptosis in human MDA-MB-231 cells assessed as early apoptotic cells at 1 uM after 24 hrs by Annexin V-FITC/propidium iodide-staining based FACS analysis (reference value: 4.1 %); assay type: functional
# [18] = Selectivity ratio of IC50 for human MCF10A cells to IC50 for human MDA-MB-231 cells; assay type: ADME, cell-based, MCF-10A; conditions: MCF10A cells versus MDA-MB-231 cells, read-out: Ratio IC50
# [19] = Cell cycle arrest in human MDA-MB-231 cells assessed as accumulation at G2/M phase at 1 uM after 24 hrs by propidium iodide staining based FACS analysis (reference value: 26 %); assay type: functional; summary of the method: as §2
# MDA-MB-231 [20] = assay: Induction of apoptosis in human MDA-MB-231 cells assessed as viable cells at 4 uM after 24 hrs by Annexin V-FITC/propidium iodide-staining based FACS analysis (reference value: 89.5 %); assay type: functional; conditions: MDA-MB-231, 24 h, read-out: Activity
# MDA-MB-231 [21] = assay: Induction of apoptosis in human MDA-MB-231 cells assessed as late apoptotic cells after 24 hrs by Annexin V-FITC/propidium iodide-staining based FACS analysis; assay type: functional, cell-based
# MDA-MB-231 [22] = assay: Induction of apoptosis in human MDA-MB-231 cells assessed as increase in cleaved PARP expression after 24 hrs by Western blot analysis; assay type: functional, cell-based
# Summary of the method: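 MDA-MB-231 treated at 1, 2 or 4 µM for 24 h. Whole-cell extracts prepared in RIPA buffer. Blots probed with rabbit anti-caspase-3, anti-Bcl2 and anti-β-actin (1:1000) and anti-Bax (1:500), then HRP secondaries and ECL detection. Membranes stripped and reprobed. Bands quantified by densitometry as fold change versus control. Mean ± SEM, n=3.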
# [23] = Cytotoxicity against human A549 cells assessed as growth inhibition at 50 uM after 48 hrs by MTT assay relative to control; assay type: functional; conditions: A549, 48 h, read-out: GI; summary of the method: as §3
# MDA-MB-231 [24] = assay: Induction of apoptosis in human MDA-MB-231 cells assessed as loss of mitochondrial membrane potential at 2 uM after 24 hrs by rhodamine-123 -based spectrofluorometric analysis relative to control; assay type: functional; summary of the method: as §4
compound,measurement,setting,value
CC(C)n1c(/C=C2/C(=O)Nc3ccc(Br)cc32)nc2ccccc21,inhibition,MDA-MB-231 [1],Active
same,Activity,MDA-MB-231 [2],Active
same,Activity,MDA-MB-231 [3],4.2%
same,Activity,MDA-MB-231 [4],Active
same,Activity,MDA-MB-231 [5],7.1%
same,selectivity ratio,[6],8
same,Activity,[7],11.3%
same,IC50,[8],12.4 µM
same,Activity,[9],Dose-dependent effect
same,inhibition of growth at 50 µM,[10],> 50%
same,Activity,MDA-MB-231 [11],18.7%
same,Activity,[12],74.7%
same,Activity,MDA-MB-231 [13],25.2%
same,IC50,[14],7.5 µM
same,Activity,MDA-MB-231 [15],3.4%
same,Activity,[16],64.3%
same,Activity,MDA-MB-231 [17],8.6%
same,selectivity ratio,[18],17
same,Activity,[19],21.8%
same,viability at 4 µM,MDA-MB-231 [20],65.3%
same,Activity,MDA-MB-231 [21],Dose-dependent effect
same,Activity,MDA-MB-231 [22],Dose-dependent effect
same,inhibition of growth at 50 µM,[23],> 50%
same,Activity,MDA-MB-231 [24],32.5%
